17 compounds from PubChem BioAssay AID2727 (Broad Institute, 2010) can be followed below.

Some of the results follow. The source made the active and inactive calls.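 The calls were made as follows: active = inhibition above about 80% in every replicate, not just on average (limit read from the data); inconclusive = at least half of replicates past the limit, but not all; inactive = fewer than half of replicates past the limit.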

The experiment can be described thus: luminescence inhibition in constitutive-on V. harveyi, confirmation, counter-screen for LuxS inhibitor project, strain BB721, luminescence readout (AID 2727). The settings on record: Vibrio harveyi BB721 luminescence, 9 h; at 7.5 µM; stronger effect = higher value. A digest of the protocol:
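Evaluation: Luminescence decrease marking disrupted downstream quorum sensing signalling | Assay system: V. harveyi BB721 bacterial culture | Amount: Bacterial culture diluted to starting OD600 of 0.0005 | Timing: 9 h exposure at 30 °C | Medium: AB (autoinducer bioassay) growth medium | Doses: 45 nL per well from 10 mM compound stock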
A general note: The purpose of a counterscreen is to sort out artefacts and off-target activity.
Turning to `O=S(=O)(Nc1cccc(Oc2ccc(Cl)cc2)n1)c1ccc(F)cc1`, the inhibition is 99.6% (active).
Next, `O=C(CCC(=O)c1cccs1)Nc1nc2ccccc2s1`: 97.5% (active); `COC(=O)C1CCN(C(=O)c2ccc3oc(Cc4ccc(Cl)cc4)nc3c2)CC1`: 95.6% (active); `Cc1ccc(NC(=O)C2CC2c2ccccc2)cc1` (configuration not stated): 94.8% (active).
The same measure for `Cc1ccccc1C(=O)Nc1ccc(N2CCCCCC2)cc1`: 91.4% (active).
Regarding `CCOC(=O)c1nn(-c2cccc(C)c2)cc1C(=O)c1ccccc1`, the inhibition was 87.7% (active).
Consider `Cc1nn(CC(=O)Nc2ccc(F)cc2)c(=O)c2ccccc12`, for which the inhibition was 98.5% (active).
For `Cc1ccccc1NC(=O)CCOc1ccccc1`, the inhibition is 90.7% (active).
Consider `Cc1ccc(Oc2cnn(-c3ccccc3)c(=O)c2Br)cc1`, for which the inhibition was 99.2% (active).
Next, `O=C(Nc1ccc(F)c(Cl)c1)C1CCN(S(=O)(=O)c2cccnc2)CC1`: 97.7% (active).
Regarding `O=C1COc2ccc(S(=O)(=O)Nc3ccc(OC(F)(F)F)cc3)cc2N1`, the inhibition is 96.7% (active).
For `CN(Cc1cnccn1)C(=O)c1cc(COc2cccc(C(F)(F)F)c2)on1`, the inhibition is 96% (active).
Consider `CC(C)(C)c1ccc(OC2=CS(=O)(=O)c3ccccc32)cc1`, for which the inhibition is 92.5% (active).
Turning to `O=C(COc1ncnc2ccccc12)NC(=O)NCc1ccccc1`, the inhibition is 95.7% (active).
`O=C(Cn1cnc2ccccc2c1=O)Nc1cccc(S(=O)(=O)N2CCCCC2)c1`: the inhibition was 85.6% (active).
As to `O=C(c1cc(-c2cccc(O)c2)on1)N1CCc2ccccc2C1`, the inhibition is 93.6% (active).
As to `CC(CNc1ccc([N+](=O)[O-])cc1)NC(=O)c1ccccc1Br` (configuration not stated), the inhibition was -4.57% (inactive).

The inhibition is the change of the read-out against control, counted positive when it falls.
